ChEMBL document CHEMBL1255558, “Bis-alkylamine quindolone derivatives as new antimalarial leads” (Bioorg Med Chem Lett, 2010)

Experiments:
Plasmodium falciparum = test: Antimalarial activity against chloroquine-resistant Plasmodium falciparum W2; format: functional, organism-based
How it was run: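 Ring-stage parasites (1% parasitaemia in human red cells, sorbitol-synchronised) exposed to compounds for 48 h at 37 °C in RPMI-1640 with 25 mM HEPES pH 7.4 and 10% heat-inactivated human serum. Cells then fixed in 2% HCHO/PBS, stained with 1 nM YOYO-1 in PBS containing 100 mM NH₄Cl and 0.1% Triton X-100, and counted by flow cytometry (ex 488/em 520 nm). IC50 derived by curve fitting.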

[1] = Cytotoxicity against human HepG2A16 cells; format: cell-based
How it was run: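 HepG2 A16 human hepatic cells seeded at 1 × 10⁴ cells/well and exposed to a range of concentrations for 48 h under standard culture conditions. IC₅₀ (50% growth inhibition) read from plots of degree of cell injury against concentration.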

[2] = Selectivity ratio of IC50 for human HepG2A16 cells to IC50 for Plasmodium falciparum W2; format: ADME
How it was run: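 Ratio of HepG2 A16 cytotoxicity IC₅₀ (48 h) to W2 IC₅₀. The W2 assay used sorbitol-synchronized ring stages at 1% parasitemia in human RBCs, 48 h at 37 °C in RPMI-1640 with 25 mM HEPES pH 7.4 and 10% heat-inactivated human serum. Cells were then fixed in 2% HCHO, stained with 1 nM YOYO-1 and counted by flow cytometry.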

[3] = Binding to hematin monomer

| SMILES | IC50 (Plasmodium falciparum) [µM] | IC50 [1] [µM] | selectivity ratio [2] | log Kass [3] |
| --- | --- | --- | --- | --- |
| CCN(CC)CCOc1c2ccc(Cl)cc2nc2c1[nH]c1ccc(Cl)cc12 | 0.55 | – | – | – |
| CCN(CC)CCOc1c2ccc(Cl)cc2nc2c3cc(Cl)ccc3n(CCN(CC)CC)c12 | 0.051 | 5 | 98 | 5.2 |
| CCN(CC)CCOc1c2ccc(Cl)cc2nc2c3ccccc3n(CCN(CC)CC)c12 | 0.186 | 8 | 44 | 4.9 |
| CCN(CC)CCOc1c2ccc(Cl)cc2nc2c1[nH]c1ccccc12 | 1.33 | – | – | 5.1 |
| CCN(CC)CCn1c2ccccc2c2c1c(=O)c1ccccc1n2CCN(CC)CC | 0.267 | 4.33 | 16 | 4.9 |
| O=c1c2ccccc2[nH]c2c1[nH]c1ccccc12 | > 10 | 21 | < 2 | 4.7 |
| O=c1c2ccc(Cl)cc2[nH]c2c1[nH]c1ccc(Cl)cc12 | > 10 | – | – | 4.9 |
| CCN(CC)CCn1c2ccc(Cl)cc2c2c1c(=O)c1ccc(Cl)cc1n2CCN(CC)CC | 0.334 | 11 | 31 | 5.1 |
| CCN(CC)CCn1c2ccccc2c2c1c(=O)c1ccc(Cl)cc1n2CCN(CC)CC | 0.202 | 7 | 33 | 4.9 |
| O=c1c2ccc(Cl)cc2[nH]c2c1[nH]c1ccccc12 | 8.42 | – | – | 5 |
| CCN(CC)CCOc1c2ccccc2nc2c3ccccc3n(CCN(CC)CC)c12 | 0.539 | 7 | 12 | 4.9 |
| CCN(CC)CCOc1c2ccccc2nc2c1[nH]c1ccccc12 | 2.64 | 9 | 3.6 | 5 |
